# In ChEMBL document CHEMBL1126197, “Orally active beta-lactam inhibitors of human leukocyte elastase-1. Activity of 3,3-diethyl-2-azetidinones” (J Med Chem, 1992):
# What was measured:
# [1] = molecular target: T1, Neutrophil elastase (Homo sapiens) (UniProt P08246); assay: elastase inhibitory activity, evaluated for second order rate constant (time-dependent inhibition)
# T1 sequence (whole entry): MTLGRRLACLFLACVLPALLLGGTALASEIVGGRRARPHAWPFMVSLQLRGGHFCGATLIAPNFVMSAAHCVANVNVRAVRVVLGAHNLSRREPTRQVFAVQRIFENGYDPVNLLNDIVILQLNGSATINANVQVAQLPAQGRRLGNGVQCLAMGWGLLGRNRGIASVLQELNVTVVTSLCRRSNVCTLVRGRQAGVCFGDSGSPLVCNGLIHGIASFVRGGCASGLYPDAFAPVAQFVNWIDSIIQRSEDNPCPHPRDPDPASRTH
# Method in brief: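 HLE-catalyzed hydrolysis of MeO-Suc-Ala-Ala-Pro-Ala-pNA was followed while enzyme inactivation was monitored for 15 min. Second-order rate constants (kobs/I, M-1 s-1) were derived from this time-dependent inactivation.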
# [2] = molecular target: T1, Neutrophil elastase (Homo sapiens); assay: Percent inhibition in elastase-induced lung haemorrhage, when the compound is dosed orally at 30 mg/kg 30 min before challenge by HLE (Human leukocyte elastase); assay type: functional, organism-based; parameters: dose 30 mg/kg
# Method in brief: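 Anesthetized hamsters received the compound orally 30 min before intratracheal instillation of 50 units HLE. After 3 h, hemoglobin in the lung lavage was measured spectrophotometrically. Percent inhibition of hemorrhage was calculated for the drug-treated group against the vehicle-only group.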
Structure (SMILES),second order rate constant kobs/[I] [1],inhibition [2]
CCC1(CC)C(=O)N(C(=O)NCCCC(=O)c2ccccc2)C1Oc1ccc(C(=O)O)cc1 (configuration not stated),2000 M⁻¹ s⁻¹,0%
CCN(Cc1ccccc1)C(=O)N1C(=O)C(CC)(CC)C1Oc1ccc(C(=O)O)cc1 (configuration not stated),2300 M⁻¹ s⁻¹,34%
CCC1(CC)C(=O)N(C(=O)NCc2ccc(C)c(C)c2)C1Oc1ccc(C(=O)O)cc1 (configuration not stated),21000 M⁻¹ s⁻¹,52%
CCC1(CC)C(=O)N(C(=O)NCCCOc2ccccc2)C1Oc1ccc(C(=O)O)cc1 (configuration not stated),3500 M⁻¹ s⁻¹,40%
CCC1(CC)C(=O)N(C(=O)NCc2ccccc2)C1Oc1ccc(CC(=O)O)cc1 (configuration not stated),3200 M⁻¹ s⁻¹,71%
CCC1(CC)C(=O)N(C(=O)NCc2ccc(C)cc2)C1Oc1ccc(C(=O)O)cc1 (configuration not stated),4000 M⁻¹ s⁻¹,86%
CCC1(CC)C(=O)N(C(=O)NCc2ccc(OC)c(C)c2)C1Oc1ccc(C(=O)O)cc1 (configuration not stated),13100 M⁻¹ s⁻¹,64%
CCC1(CC)C(=O)N(C(=O)NCc2ccsc2)C1Oc1ccc(C(=O)O)cc1 (configuration not stated),1300 M⁻¹ s⁻¹,53%
CCC1(CC)C(=O)N(C(=O)NCc2ccccc2)C1Oc1ccc(C(=O)O)cc1 (configuration not stated),1500 M⁻¹ s⁻¹,56%
CCC1(CC)C(=O)N(C(=O)NCc2ccc(C)cc2)C1Oc1ccc(CC(=O)O)cc1 (configuration not stated),4500 M⁻¹ s⁻¹,72%
CCC1(CC)C(=O)N(C(=O)NCc2ccc(OC)cc2)C1Oc1ccc(C(=O)O)cc1 (configuration not stated),5200 M⁻¹ s⁻¹,60%
CCC1(CC)C(=O)N(C(=O)NCc2ccco2)C1Oc1ccc(C(=O)O)cc1 (configuration not stated),5200 M⁻¹ s⁻¹,58%
CCC1(CC)C(=O)N(C(=O)NCc2ccc(-c3ccccc3)cc2)C1Oc1ccc(C(=O)O)cc1 (configuration not stated),23200 M⁻¹ s⁻¹,24%
CCC1(CC)C(=O)N(C(=O)NCCCCCc2ccccc2)C1Oc1ccc(C(=O)O)cc1 (configuration not stated),4800 M⁻¹ s⁻¹,15%
CCC1(CC)C(=O)N(C(=O)NCCCc2ccccc2)C1Oc1ccc(C(=O)O)cc1 (configuration not stated),4500 M⁻¹ s⁻¹,12%
CCCCCCCCCNC(=O)N1C(=O)C(CC)(CC)C1Oc1ccc(C(=O)O)cc1 (configuration not stated),8300 M⁻¹ s⁻¹,
CCC1(CC)C(=O)N(C(=O)NCc2ccc(Cl)cc2)C1Oc1ccc(C(=O)O)cc1 (configuration not stated),3400 M⁻¹ s⁻¹,29%
CCC1(CC)C(=O)N(C(=O)NCc2ccc(N(C)C)cc2)C1Oc1ccc(C(=O)O)cc1 (configuration not stated),10000 M⁻¹ s⁻¹,25%
CCC1(CC)C(=O)N(C(=O)NCc2cccc3ccccc23)C1Oc1ccc(C(=O)O)cc1 (configuration not stated),8400 M⁻¹ s⁻¹,
CCC1(CC)C(=O)N(C(=O)NCc2ccc(C(=O)O)cc2)C1Oc1ccc(C(=O)O)cc1 (configuration not stated),2200 M⁻¹ s⁻¹,25%
CCC1(CC)C(=O)N(C(=O)NCc2ccc(C(C)=O)cc2)C1Oc1ccc(C(=O)O)cc1 (configuration not stated),5900 M⁻¹ s⁻¹,37%
CCC1(CC)C(=O)N(C(=O)NCc2ccc(F)cc2)C1Oc1ccc(C(=O)O)cc1 (configuration not stated),2300 M⁻¹ s⁻¹,4%
CCC1(CC)C(=O)N(C(=O)NCC2CCCCC2)C1Oc1ccc(C(=O)O)cc1 (configuration not stated),1400 M⁻¹ s⁻¹,0%
CCC1(CC)C(=O)N(C(=O)NCc2ccc(N)cc2)C1Oc1ccc(C(=O)O)cc1 (configuration not stated),1800 M⁻¹ s⁻¹,2%

Structure (SMILES),second order rate constant kobs/[I] [1],inhibition [2]
CCC1(CC)C(=O)N(C(=O)NCCCCc2ccccc2)C1Oc1ccc(C(=O)O)cc1 (configuration not stated),9200 M⁻¹ s⁻¹,35%
CCC1(CC)C(=O)N(C(=O)NCc2ccc(OCc3ccccc3)cc2)C1Oc1ccc(C(=O)O)cc1 (configuration not stated),12000 M⁻¹ s⁻¹,-9%
CCC1(CC)C(=O)N(C(=O)NCc2ccc(O)cc2)C1Oc1ccc(C(=O)O)cc1 (configuration not stated),3000 M⁻¹ s⁻¹,
CCC1(CC)C(=O)N(C(=O)NCc2cccc(C)c2)C1Oc1ccc(C(=O)O)cc1 (configuration not stated),7000 M⁻¹ s⁻¹,47%
CCC1(CC)C(=O)N(C(=O)NCc2ccc3ccccc3c2)C1Oc1ccc(C(=O)O)cc1 (configuration not stated),21300 M⁻¹ s⁻¹,37%
CCC1(CC)C(=O)N(C(=O)NCc2ccc(C)c(OC)c2)C1Oc1ccc(C(=O)O)cc1 (configuration not stated),6500 M⁻¹ s⁻¹,76%
CCC1(CC)C(=O)N(C(=O)NCc2cc(C)cc(C)c2)C1Oc1ccc(C(=O)O)cc1 (configuration not stated),14700 M⁻¹ s⁻¹,69%
CCC1(CC)C(=O)N(C(=O)NCc2ccccc2O)C1Oc1ccc(C(=O)O)cc1 (configuration not stated),1500 M⁻¹ s⁻¹,-2%
CCC1(CC)C(=O)N(C(=O)NCc2ccc(SC)cc2)C1Oc1ccc(C(=O)O)cc1 (configuration not stated),9400 M⁻¹ s⁻¹,28%
CCC1(CC)C(=O)N(C(=O)NCc2ccc3c(c2)OCO3)C1Oc1ccc(C(=O)O)cc1 (configuration not stated),5000 M⁻¹ s⁻¹,10%
CCC1(CC)C(=O)N(C(=O)NCCCCOc2ccccc2)C1Oc1ccc(C(=O)O)cc1 (configuration not stated),3400 M⁻¹ s⁻¹,30%
CCC1(CC)C(=O)N(C(=O)NCCc2ccccc2)C1Oc1ccc(C(=O)O)cc1 (configuration not stated),1300 M⁻¹ s⁻¹,33%
CCC1(CC)C(=O)N(C(=O)NCc2ccc(-c3ccccc3)cc2)C1Oc1ccc(CC(=O)O)cc1 (configuration not stated),29000 M⁻¹ s⁻¹,19%
CCC1(CC)C(=O)N(C(=O)NCc2cccs2)C1Oc1ccc(C(=O)O)cc1 (configuration not stated),4900 M⁻¹ s⁻¹,52%
CCC1(CC)C(=O)N(C(=O)NCc2ccc(C)cc2C)C1Oc1ccc(C(=O)O)cc1 (configuration not stated),1500 M⁻¹ s⁻¹,45%
CCC1(CC)C(=O)N(C(=O)NCCCC(O)c2ccccc2)C1Oc1ccc(C(=O)O)cc1 (configuration not stated),5100 M⁻¹ s⁻¹,
CCC1(CC)C(=O)N(C(=O)NCCC(=O)c2ccccc2)C1Oc1ccc(C(=O)O)cc1 (configuration not stated),2100 M⁻¹ s⁻¹,8%
CCc1ccc(CNC(=O)N2C(=O)C(CC)(CC)C2Oc2ccc(C(=O)O)cc2)cc1 (configuration not stated),8200 M⁻¹ s⁻¹,46%
CCC1(CC)C(=O)N(C(=O)NCc2ccccc2C)C1Oc1ccc(C(=O)O)cc1 (configuration not stated),700 M⁻¹ s⁻¹,33%
CCC1(CC)C(=O)N(C(=O)NCCCCCCc2ccccc2)C1Oc1ccc(C(=O)O)cc1 (configuration not stated),5000 M⁻¹ s⁻¹,14%
CCCCNC(=O)N1C(=O)C(CC)(CC)C1Oc1ccc(C(=O)O)cc1 (configuration not stated),800 M⁻¹ s⁻¹,45%
CCC1(CC)C(=O)N(C(=O)NCc2ccc([N+](=O)[O-])cc2)C1Oc1ccc(C(=O)O)cc1 (configuration not stated),5100 M⁻¹ s⁻¹,22%
CCC1(CC)C(=O)N(C(=O)NCc2ccc(C(N)=O)cc2)C1Oc1ccc(C(=O)O)cc1 (configuration not stated),4300 M⁻¹ s⁻¹,10%
CCC1(CC)C(=O)N(C(=O)NCc2ccccc2N)C1Oc1ccc(C(=O)O)cc1 (configuration not stated),1200 M⁻¹ s⁻¹,73%
